Measurements pooled from the literature.
Lines come from different studies, so protocols differ.
Target: Insulin receptor (INSR, Homo sapiens, UniProt P06213)

With `CCCCC(=O)Nc1ccc(-c2ccc3ncn(CCC)c(=O)c3c2)cn1` the remaining binding was 100% (binding, competition with immobilised ligand; 0.5 µM).
With `CC#CC(=O)N1CCC[C@H]1c1nc(-c2ccc(C(=O)Nc3ccccn3)cc2)c2c(N)nccn12` the inhibition was 0% (enzyme activity, inhibitor; 1 µM).
With `C[C@H]1CC[C@H](n2c3cnccc3c3cnc(Nc4ccc5c(n4)CCN(C(=O)CO)C5)nc32)CC1` the remaining binding was 96% (binding; 1 µM).
`N#Cc1ccc(NC(=O)Nc2ccccc2)cc1` has a remaining binding of 89% (cell-free assay, competition with immobilised ligand; 25 µM).
`C=CC(=O)N1CCC([C@@H]2CCNc3c(C(N)=O)c(-c4ccc(Oc5ccccc5)cc4)nn32)CC1` has an inhibition of 0% (cell-free assay; 1 µM).
`C1=C/COCc2cc(ccc2OCCN2CCCC2)Nc2nccc(n2)-c2cccc(c2)COC/1` has a remaining binding of 83% (binding; 0.1 µM).
For `COc1ccc2oc(-c3ccc4nc(N)oc4c3)c/c(=N\c3ccccc3NC(=O)CCN)c2c1`, the remaining binding was 85% (binding; 1 µM).
For `COc1ccc2[nH]c3c4[nH]c5ccc(OC)cc5c4c4c(c3c2c1)C(=O)NC4=O`, the remaining binding was 66% (binding; 1 µM).
